Experimental data from ChEMBL document CHEMBL1151705, “Novel azalides derived from 16-membered macrolides. Part II: Isolation of the linear 9-formylcarboxylic acid and its sequential macrocyclization with an amino alcohol or an azidoamine” (2008).
In brackets after ≈: the same amount, converted by molar mass.

Key:
Type in all cases: functional
Streptococcus pneumoniae [1] = assay: Antimicrobial activity against Streptococcus pneumoniae 8 expressing inducible ermB after 20 hrs by agar dilution method; conditions: Streptococcus pneumoniae, 20 h; read-out: MIC
Summary of the method: (§1)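 Streptococci, H. influenzae and M. catarrhalis were precultured on blood agar plates. Suspensions of about 10⁶ CFU/ml were inoculated onto sensitivity disk agar supplemented with 5% horse blood and incubated at 37 °C for 20 h. MIC was read as the lowest drug concentration with no visible growth.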

Streptococcus pneumoniae [2] = assay: Antimicrobial activity against Streptococcus pneumoniae 9 expressing mefA after 20 hrs by agar dilution method; conditions: Streptococcus pneumoniae, 20 h; read-out: MIC; summary of the method: as §1
Streptococcus pneumoniae [3] = assay: Antimicrobial activity against Streptococcus pneumoniae 10 expressing mefA after 20 hrs by agar dilution method; conditions: Streptococcus pneumoniae, 20 h; read-out: MIC; summary of the method: as §1
Streptococcus pyogenes [4] = assay: Antimicrobial activity against drug-susceptible Streptococcus pyogenes 1 after 20 hrs by agar dilution method; conditions: Streptococcus pyogenes, 20 h; read-out: MIC; summary of the method: as §1
Streptococcus pyogenes [5] = assay: Antimicrobial activity against Streptococcus pyogenes 2 constitutively expressing ermB after 20 hrs by agar dilution method; summary of the method: as §1
Streptococcus pyogenes [6] = assay: Antimicrobial activity against Streptococcus pyogenes 3 expressing mefA after 20 hrs by agar dilution method; conditions: Streptococcus pyogenes, 20 h; read-out: MIC; summary of the method: as §1
Moraxella catarrhalis [7] = assay: Antimicrobial activity against drug-susceptible Moraxella catarrhalis 1 after 20 hrs by agar dilution method; conditions: Moraxella catarrhalis, 20 h; read-out: MIC; summary of the method: as §1
Moraxella catarrhalis [8] = assay: Antimicrobial activity against drug-susceptible Moraxella catarrhalis 2 after 20 hrs by agar dilution method; conditions: Moraxella catarrhalis, 20 h; read-out: MIC; summary of the method: as §1
Haemophilus influenzae [9] = assay: Antimicrobial activity against drug-susceptible Haemophilus influenzae 1 after 20 hrs by agar dilution method; conditions: Haemophilus influenzae, 20 h; read-out: MIC; summary of the method: as §1
Haemophilus influenzae [10] = assay: Antimicrobial activity against drug-susceptible Haemophilus influenzae 2 after 20 hrs by agar dilution method; conditions: Haemophilus influenzae, 20 h; read-out: MIC; summary of the method: as §1
Haemophilus influenzae [11] = assay: Antimicrobial activity against drug-susceptible Haemophilus influenzae 3 after 20 hrs by agar dilution method; conditions: Haemophilus influenzae, 20 h; read-out: MIC; summary of the method: as §1
Haemophilus influenzae [12] = assay: Antimicrobial activity against drug-susceptible Haemophilus influenzae 4 after 20 hrs by agar dilution method; conditions: Haemophilus influenzae, 20 h; read-out: MIC; summary of the method: as §1
Staphylococcus aureus [13] = assay: Antimicrobial activity against drug-susceptible Staphylococcus aureus 209P JC-1 after 20 hrs by agar dilution method; conditions: Staphylococcus aureus, 209P, 20 h; read-out: MIC
Summary of the method: (§2)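 Agar dilution MIC. S. aureus seed culture was grown in sensitivity test broth. Cell suspension (about 10⁶ CFU/ml) was inoculated onto sensitivity disk agar with 5% horse blood and incubated at 37 °C for 20 h. MIC was the lowest drug concentration that prevented visible growth.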

Staphylococcus aureus [14] = assay: Antimicrobial activity against drug-susceptible Staphylococcus aureus 2 after 20 hrs by agar dilution method; conditions: Staphylococcus aureus, 20 h; read-out: MIC; summary of the method: as §2
Staphylococcus aureus [15] = assay: Antimicrobial activity against drug-susceptible Staphylococcus aureus 3 after 20 hrs by agar dilution method; conditions: Staphylococcus aureus, 20 h; read-out: MIC; summary of the method: as §2
Staphylococcus aureus [16] = assay: Antimicrobial activity against Staphylococcus aureus 4 constitutively expressing ermA after 20 hrs by agar dilution method; summary of the method: as §2
Staphylococcus aureus [17] = assay: Antimicrobial activity against Staphylococcus aureus 5 expressing inducible ermB after 20 hrs by agar dilution method; conditions: Staphylococcus aureus, 20 h; read-out: MIC; summary of the method: as §2
Streptococcus pneumoniae [18] = assay: Antimicrobial activity against drug-susceptible Streptococcus pneumoniae DP1 Type1 after 20 hrs by agar dilution method; conditions: Streptococcus pneumoniae, 20 h; read-out: MIC; summary of the method: as §1
Streptococcus pneumoniae [19] = assay: Antimicrobial activity against drug-susceptible Streptococcus pneumoniae 2 after 20 hrs by agar dilution method; conditions: Streptococcus pneumoniae, 20 h; read-out: MIC; summary of the method: as §1
Streptococcus pneumoniae [20] = assay: Antimicrobial activity against drug-susceptible Streptococcus pneumoniae 3 after 20 hrs by agar dilution method; conditions: Streptococcus pneumoniae, 20 h; read-out: MIC; summary of the method: as §1
Streptococcus pneumoniae [21] = assay: Antimicrobial activity against Streptococcus pneumoniae 4 constitutively expressing ermB after 20 hrs by agar dilution method; conditions: Streptococcus pneumoniae, 20 h; read-out: MIC; summary of the method: as §1
Streptococcus pneumoniae [22] = assay: Antimicrobial activity against Streptococcus pneumoniae 5 constitutively expressing ermB/mefA after 20 hrs by agar dilution method; conditions: Streptococcus pneumoniae, 20 h; read-out: MIC; summary of the method: as §1
Streptococcus pneumoniae [23] = assay: Antimicrobial activity against Streptococcus pneumoniae 6 constitutively expressing ermB after 20 hrs by agar dilution method; conditions: Streptococcus pneumoniae, 20 h; read-out: MIC; summary of the method: as §1
Streptococcus pneumoniae [24] = assay: Antimicrobial activity against Streptococcus pneumoniae 7 expressing inducible ermB after 20 hrs by agar dilution method; conditions: Streptococcus pneumoniae, 20 h; read-out: MIC; summary of the method: as §1
Staphylococcus aureus [25] = assay: Antimicrobial activity against Staphylococcus aureus 6 expressing inducible ermB after 20 hrs by agar dilution method; summary of the method: as §2

| Compound | MIC (Streptococcus pneumoniae [1]) | MIC (Streptococcus pneumoniae [2]) | MIC (Streptococcus pneumoniae [3]) | MIC (Streptococcus pyogenes [4]) | MIC (Streptococcus pyogenes [5]) | MIC (Streptococcus pyogenes [6]) | MIC (Moraxella catarrhalis [7]) | MIC (Moraxella catarrhalis [8]) | MIC (Haemophilus influenzae [9]) | MIC (Haemophilus influenzae [10]) | MIC (Haemophilus influenzae [11]) | MIC (Haemophilus influenzae [12]) | MIC (Staphylococcus aureus [13]) | MIC (Staphylococcus aureus [14]) | MIC (Staphylococcus aureus [15]) | MIC (Staphylococcus aureus [16]) | MIC (Staphylococcus aureus [17]) | MIC (Streptococcus pneumoniae [18]) | MIC (Streptococcus pneumoniae [19]) | MIC (Streptococcus pneumoniae [20]) | other results |
| --- | --- | --- | --- | --- | --- | --- | --- | --- | --- | --- | --- | --- | --- | --- | --- | --- | --- | --- | --- | --- | --- |
| CCOC(=O)[C@H]1[C@H](C)O[C@@H](O[C@H]2[C@H](N(C)C)[C@@H](O)[C@H](O[C@H]3[C@@H](CC=O)C[C@@H](C)[C@@H](O)CN(C)CCC[C@H](CCCc4cnc5ccccc5c4)OC(=O)C[C@@H](OC(=O)CC)[C@@H]3OC)O[C@@H]2C)C[C@@]1(C)O | 4 µg/mL (≈ 4.05 µM) | 0.015 µg/mL (≈ 0.0152 µM) | 0.015 µg/mL (≈ 0.0152 µM) | 0.015 µg/mL (≈ 0.0152 µM) | > 128 µg/mL | 0.13 µg/mL (≈ 0.132 µM) | 1 µg/mL (≈ 1.01 µM) | 1 µg/mL (≈ 1.01 µM) | 32 µg/mL (≈ 32.4 µM) | 2 µg/mL (≈ 2.02 µM) | 8 µg/mL (≈ 8.1 µM) | 8 µg/mL (≈ 8.1 µM) | 0.13 µg/mL (≈ 0.132 µM) | 0.25 µg/mL (≈ 0.253 µM) | 0.13 µg/mL (≈ 0.132 µM) | > 128 µg/mL | 0.13 µg/mL (≈ 0.132 µM) | < 0.008 µg/mL | 0.015 µg/mL (≈ 0.0152 µM) | < 0.008 µg/mL | MIC (Streptococcus pneumoniae [21]): 128 µg/mL (≈ 130 µM); MIC (Streptococcus pneumoniae [22]): 128 µg/mL (≈ 130 µM); MIC (Streptococcus pneumoniae [23]): 128 µg/mL (≈ 130 µM); MIC (Streptococcus pneumoniae [24]): 4 µg/mL (≈ 4.05 µM); MIC (Staphylococcus aureus [25]): 0.25 µg/mL (≈ 0.253 µM) |
| CCOC(=O)[C@H]1[C@H](C)O[C@@H](O[C@H]2[C@H](N(C)C)[C@@H](O)[C@H](O[C@H]3[C@@H](CC=O)C[C@@H](C)[C@@H](O)CN(C)CC(/C=C\Cc4cnc5ccccc5c4)CCOC(=O)C[C@@H](OC(=O)CC)[C@@H]3OC)O[C@@H]2C)C[C@@]1(C)O (stereo not given in full) | 8 µg/mL (≈ 8.11 µM) | 0.13 µg/mL (≈ 0.132 µM) | 0.13 µg/mL (≈ 0.132 µM) | 0.13 µg/mL (≈ 0.132 µM) | > 64 µg/mL | 0.5 µg/mL (≈ 0.507 µM) | 2 µg/mL (≈ 2.03 µM) | 2 µg/mL (≈ 2.03 µM) | > 64 µg/mL | 8 µg/mL (≈ 8.11 µM) | 16 µg/mL (≈ 16.2 µM) | 16 µg/mL (≈ 16.2 µM) | 0.5 µg/mL (≈ 0.507 µM) | 1 µg/mL (≈ 1.01 µM) | 0.25 µg/mL (≈ 0.253 µM) | > 64 µg/mL | 0.25 µg/mL (≈ 0.253 µM) | 0.06 µg/mL (≈ 0.0608 µM) | 0.25 µg/mL (≈ 0.253 µM) | 0.13 µg/mL (≈ 0.132 µM) | MIC (Streptococcus pneumoniae [21]): > 64 µg/mL; MIC (Streptococcus pneumoniae [22]): > 64 µg/mL; MIC (Streptococcus pneumoniae [23]): > 64 µg/mL; MIC (Streptococcus pneumoniae [24]): 8 µg/mL (≈ 8.11 µM); MIC (Staphylococcus aureus [25]): 1 µg/mL (≈ 1.01 µM) |
| CCOC(=O)[C@H]1[C@H](C)O[C@@H](O[C@H]2[C@H](N(C)C)[C@@H](O)[C@H](O[C@H]3[C@@H](CC=O)C[C@@H](C)[C@@H](O)CN(C)CCC[C@H](C/C=C/c4cccc5ccccc45)OC(=O)C[C@@H](OC(=O)CC)[C@@H]3OC)O[C@@H]2C)C[C@@]1(C)O | 2 µg/mL (≈ 2.03 µM) | 0.06 µg/mL (≈ 0.0609 µM) | 0.06 µg/mL (≈ 0.0609 µM) | 0.25 µg/mL (≈ 0.254 µM) | 64 µg/mL (≈ 65 µM) | 1 µg/mL (≈ 1.01 µM) | 2 µg/mL (≈ 2.03 µM) | 2 µg/mL (≈ 2.03 µM) | 64 µg/mL (≈ 65 µM) | 16 µg/mL (≈ 16.2 µM) | 16 µg/mL (≈ 16.2 µM) | 16 µg/mL (≈ 16.2 µM) | 1 µg/mL (≈ 1.01 µM) | 2 µg/mL (≈ 2.03 µM) | 0.5 µg/mL (≈ 0.507 µM) | > 128 µg/mL | 0.5 µg/mL (≈ 0.507 µM) | 0.06 µg/mL (≈ 0.0609 µM) | 0.13 µg/mL (≈ 0.132 µM) | 0.06 µg/mL (≈ 0.0609 µM) | MIC (Streptococcus pneumoniae [21]): 64 µg/mL (≈ 65 µM); MIC (Streptococcus pneumoniae [22]): 64 µg/mL (≈ 65 µM); MIC (Streptococcus pneumoniae [23]): 64 µg/mL (≈ 65 µM); MIC (Streptococcus pneumoniae [24]): 4 µg/mL (≈ 4.06 µM); MIC (Staphylococcus aureus [25]): 1 µg/mL (≈ 1.01 µM) |
